The test in a line: Minimum effective concentration (MEC) value was determined as a measure of anti-coccidial activity (MEC is expressed as mmol/kg of feed). The test is classed as functional. The method, boiled down: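 Dietary activity was graded by the lowest effective feed level, originally in ppm and converted to mmol/kg of feed. Where MEC was only bounded (>250 ppm or >500 ppm), it was assigned the next higher feed level.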
Compound `O=c1cnn(-c2ccc(S(=O)(=O)N3CCOCC3)c(Cl)c2)c(=O)[nH]1` registered an MEC of 30 p.p.m. In the case of `Cc1cc(-n2ncc(=O)[nH]c2=O)cc(C)c1S(=O)(=O)N1CCOCC1`, the MEC was 15 p.p.m. `O=c1cnn(-c2cc(Cl)c(S(=O)(=O)N3CCOCC3)c(Cl)c2)c(=O)[nH]1` gave an MEC of 30 p.p.m. Take `O=c1cnn(-c2cccc(Cl)c2)c(=O)[nH]1`: the MEC was 125 p.p.m.

For `Cc1cc(C)cc(-n2ncc(=O)[nH]c2=O)c1`, the MEC came out at 30 p.p.m. Consider `Cc1cc(Cl)cc(-n2ncc(=O)[nH]c2=O)c1`, for which the MEC is reported as 15 p.p.m. With `O=c1cnn(-c2ccc(S(=O)(=O)c3ccc(Cl)cc3)cc2)c(=O)[nH]1` the figure was 4 p.p.m; with `Cc1cc(-n2ncc(=O)[nH]c2=O)cc(Cl)c1Sc1ccc(Cl)cc1`, 0.2 p.p.m; with `COc1c(Cl)cc(-n2ncc(=O)[nH]c2=O)cc1Cl`, 250 p.p.m. For `O=c1cnn(-c2cc(Cl)c(S(=O)(=O)c3ccc(Cl)cc3)c(Cl)c2)c(=O)[nH]1` the value was 0.5 p.p.m; for `O=c1cnn(-c2cc(Cl)cc(Cl)c2)c(=O)[nH]1`, 4 p.p.m; for `O=c1cnn(-c2ccccc2)c(=O)[nH]1`, 500 p.p.m. Compound `O=c1cnn(-c2ccc(Sc3ccc(Cl)cc3)c(Cl)c2)c(=O)[nH]1` registered an MEC of 2 p.p.m. With `O=c1cnn(-c2cc(Cl)c(Sc3ccc(Cl)cc3)c(Cl)c2)c(=O)[nH]1` the figure was 0.2 p.p.m; with `O=c1cnn(-c2ccc(S(=O)(=O)c3ccc(Br)cc3)cc2)c(=O)[nH]1`, 8 p.p.m; with `Cc1cc(-n2ncc(=O)[nH]c2=O)cc(C)c1S(=O)(=O)c1ccc(Cl)cc1`, 1 p.p.m. For `Cc1cc(-n2ncc(=O)[nH]c2=O)cc(C)c1[S+]([O-])c1ccc(Cl)cc1` (centres undefined) the value was 1 p.p.m. For `Cc1cc(-n2ncc(=O)[nH]c2=O)cc(Cl)c1S(=O)(=O)c1ccc(Cl)cc1` the value was 8 p.p.m; for `O=c1cnn(-c2ccc(S(=O)(=O)c3ccccc3)cc2)c(=O)[nH]1`, 30 p.p.m. With `O=C(c1ccc(Cl)cc1)c1c(Cl)cc(-n2ncc(=O)[nH]c2=O)cc1Cl`, the MEC is on record as 0.5 p.p.m. With `CS(=O)(=O)c1ccc(-n2ncc(=O)[nH]c2=O)cc1` the figure was 500 p.p.m; with `O=c1cnn(-c2ccc([N+](=O)[O-])cc2)c(=O)[nH]1`, 250 p.p.m. Compound `O=c1cnn(-c2ccc(Oc3ccccc3)cc2)c(=O)[nH]1` displayed an MEC of 500 p.p.m.

`O=c1cnn(-c2ccc(Oc3ccc(I)cc3)c(Cl)c2)c(=O)[nH]1` yielded an MEC of 7.5 p.p.m.

As for `CSc1ccc(Oc2ccc(-n3ncc(=O)[nH]c3=O)cc2C)cc1`, the MEC is 2 p.p.m.

In turn, `Cc1cc(-n2ncc(=O)[nH]c2=O)ccc1Oc1ccc(Br)cc1` came in with an MEC of 7.5 p.p.m. `CSc1ccc(Oc2ccc(-n3ncc(=O)[nH]c3=O)cc2Cl)cc1` gave an MEC of 3.8 p.p.m.

`CC(=O)c1ccc(Sc2c(C)cc(-n3ncc(=O)[nH]c3=O)cc2Cl)cc1` returned an MEC of 0.25 p.p.m. For `O=c1cnn(-c2ccc(Oc3ccc4cc(Br)ccc4c3)c(Cl)c2)c(=O)[nH]1` the value was 7.5 p.p.m; for `O=c1cnn(-c2ccc(Sc3ccc4ccccc4c3)c(Cl)c2)c(=O)[nH]1`, 125 p.p.m; for `CSc1ccc(Oc2c(C)cc(-n3ncc(=O)[nH]c3=O)cc2C)cc1`, 2 p.p.m. Turning to `COc1cc(-n2ncc(=O)[nH]c2=O)cc(OC)c1OC`, the MEC was 1000 p.p.m. For `CC(=O)c1ccc(Oc2c(C)cc(-n3ncc(=O)[nH]c3=O)cc2Cl)cc1` the value was 2 p.p.m; for `Cc1cc(-n2ncc(=O)[nH]c2=O)ccc1Oc1ccc(Cl)cc1Cl`, 7.5 p.p.m. For `Cc1cc(-n2ncc(=O)[nH]c2=O)ccc1Oc1ccc(Cl)cc1` the value was 60 p.p.m; for `O=c1cnn(-c2cccc(C(F)(F)F)c2)c(=O)[nH]1`, 30 p.p.m; for `Cc1cc(-n2ncc(=O)[nH]c2=O)cc(Cl)c1Oc1ccc(Cl)cc1`, 3.8 p.p.m. Turning to `CSc1ccc(Oc2c(C)cc(-n3ncc(=O)[nH]c3=O)cc2C)cc1C`, the MEC worked out at 2 p.p.m. For `Cc1cc(-n2ncc(=O)[nH]c2=O)ccc1Oc1ccc(S(C)(=O)=O)cc1` the value was 4 p.p.m; for `Cc1cc(-n2ncc(=O)[nH]c2=O)cc(Cl)c1Oc1ccc(C(C)O)cc1` (centres undefined), 2 p.p.m.

As for `CCN(C)S(=O)(=O)c1ccc(Oc2c(C)cc(-n3ncc(=O)[nH]c3=O)cc2Cl)c(Cl)c1`, the MEC was 3.8 p.p.m.

Compound `Cc1cc(-n2ncc(=O)[nH]c2=O)cc(Cl)c1Oc1ccc(S(=O)(=O)NC2CC2)cc1Cl` registered an MEC of 15 p.p.m.

`O=c1cnn(-c2cc(Cl)c(Cc3ccc(Cl)cc3)c(Cl)c2)c(=O)[nH]1` showed an MEC of 0.25 p.p.m. Compound `O=c1cnn(-c2ccc(Oc3ccc(Cl)cc3Cl)c(Cl)c2)c(=O)[nH]1` registered an MEC of 7.5 p.p.m. With `O=c1cnn(-c2ccc(F)c(C(F)(F)F)c2)c(=O)[nH]1`, the MEC is listed as 15 p.p.m. For `N#Cc1cccc(-n2ncc(=O)[nH]c2=O)c1` the value was 30 p.p.m; for `O=c1cnn(-c2ccc(Cc3ccc(Cl)cc3)c(Cl)c2)c(=O)[nH]1`, 8 p.p.m; for `COc1cc(OC)cc(-n2ncc(=O)[nH]c2=O)c1`, 500 p.p.m.

`O=c1cnn(-c2ccc(Br)c(C(F)(F)F)c2)c(=O)[nH]1` displayed an MEC of 15 p.p.m. As to `O=c1cnn(-c2ccc(C(O)c3ccc(Cl)cc3)c(Cl)c2)c(=O)[nH]1` (centres undefined), the MEC was 2 p.p.m. As to `Cc1cc(-n2ncc(=O)[nH]c2=O)cc(C)c1C(=O)c1ccc(Cl)cc1`, the MEC came to 15 p.p.m. With `Cc1cc(-n2ncc(=O)[nH]c2=O)ccc1C(O)c1ccccc1` (centres undefined) the figure was 30 p.p.m; with `N#CC(c1ccc(Cl)cc1)c1c(Cl)cc(-n2ncc(=O)[nH]c2=O)cc1Cl` (centres undefined) [DICLAZURIL], 0.1 p.p.m.

On to `Cc1cc(-n2ncc(=O)[nH]c2=O)cc(C)c1Sc1ccc(Cl)cc1` [TIAZURIL], for which the MEC was 0.5 p.p.m.

These data come from ChEMBL document CHEMBL1125267, “Linear discriminant and multiple regression analyses of anticoccidial triazines” (1991).
